The results in this text go back to the EternaBench riboswitch data.

For the series, the system named is MS2 coat protein. The series can be described thus: apparent Kd, MS2 coat protein; higher = weaker binding; RNA-MaP array; FMN 200 µM where present. In short, it runs like this:
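On Illumina sequencing-chip clusters, designs were transcribed by stalled E. coli RNA polymerase and titrated with SNAP-549-labelled MS2 coat protein (0.7 or 1.5 nM, doubling to 3 µM), without and then with constant ligand, in 100 mM Tris-HCl pH 7.5, 80 mM KCl, 4 mM MgCl2, BSA, DTT, yeast tRNA and Tween-20. Apparent Kd is the median of filtered per-cluster curve fits to green signal normalised to red-channel RNA signal and control-cluster median Fmax.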

The mark [1] stands for this setting: designed as: OFF switch for flavin mononucleotide, no ligand.
Where [2] appears, read: ligand present: flavin mononucleotide, designed as: OFF switch for flavin mononucleotide.
The mark [3] stands for this setting: designed as: ON switch for flavin mononucleotide, no ligand.
[4] abbreviates: ligand present: flavin mononucleotide, designed as: ON switch for flavin mononucleotide.

In the case of “CCUAUACAUGAGGAUCACCCAUGUCAGGAUAUGGACAGCUACGUCAUAGGACGUAGCACCAGAAGGGACUGGCA”, the apparent Kd (commonly a dissociation constant that holds for the conditions of the assay) by setting is: under setting [1], 50.1 nM; under setting [2], 130 nM.

On to “GUCAGCUCGUGAGGAUAUACAUGUGCUGGAUACAGCACUAAAGUUUUCACAUGAGGAUCACCCAUGUAGAAGGCACGAGCUGAU”, for which the “apparent Kd” value by setting is: under setting [1], 15.3 nM; under setting [2], 33.9 nM.

As to “GUGGUGGGUUGAGGAUAUUGGUUGUUGUUGUCCCACAUGAGGAUCACCCAUGUGGGUUGUGGUUUUGAGAAGGUUGGUUGCCGG”, the “apparent Kd” value reads like this: under setting [3], 18.8 nM; under setting [4], 16.6 nM.

As to “GCUCAUAUCACAGGAUAUGGCCAGCAAAUUUGGCCAGAAGGGUGAUUCAUAUUAAAAUCACAUGAGGAUCACCCAUGUACGGCA”, the “apparent Kd” value stood at 166 nM under setting [3] and 321 nM under setting [4].

As for “UGUGUCAUCGAGAAGGCCUCAACAUGAGGAUCACCCAUGUUGUAAUAUGGGAGGAUAUCGAUGAUACAGCUACGUUUCGUAGCU”, the “apparent Kd” value under setting [3] came out at 19.2 nM and the “apparent Kd” value under setting [4] was 5.78 nM.

For the sequence “GUCGUACAAGGAUAUACGGUGAGCUGUGAGUUAUCUGGGACACAUGAGGAUCACCCAUGUAGAAGGUGUCGACA”, the “apparent Kd” value under setting [1] stood at 310 nM and the “apparent Kd” value under setting [2] amounted to 470 nM.

In the case of “GAGCAGGUAAUAAAGUAGAAAUACAUGAGGAUCACCCAUGUAUAGGAUAUCGUCAGGAAUACUGACGAGAAGGAUACAUCCUGC”, the “apparent Kd” value under setting [1] stood at 14.2 nM and the “apparent Kd” value under setting [2] came out at 18.1 nM.

With “GUGGUGCAUAUACGUGGAUGUACAUGAGGAUCACCCAUGUAAGAGGAUAUGCGGAUACUAGCUCAGCAGAAGGCUUACAAAUGA”, the “apparent Kd” value reads like this: under setting [1], 30.3 nM; under setting [2], 240 nM.

“CAUUAAUUCAUUAUAGUUAUUAUACAGGAUAUGUUACAUGAGGAUCACCCAUGUAUUCUUGGUAAACAGAAGGGUAUUUCUAGU”: the “apparent Kd” value is, setting by setting: under setting [1], 7.48 nM; under setting [2], 8.5 nM.

Consider “AGUACUACAGGAUAUACAUGGGUGAUCCUCAUGUCCCUUCUACAUGAGGAUCACCCAUGUAGAAGGGUAGUACA”, for which the “apparent Kd” value under setting [1] was determined as 15.1 nM and the “apparent Kd” value under setting [2] turned out to be 11.3 nM.

Consider “UAUGUGUCAGGAUAUUAAUUAUUGGAGAAUGUGACGAUGAUUAAGAAGGGACAUGAGGAUCACCCAUGUUCAUC”, for which the “apparent Kd” value under setting [1] worked out at 20.4 nM and the “apparent Kd” value under setting [2] is 33.6 nM.

As for “GUGGUUCUCGUAGGAUAUGUAGGAUAUGCCUACAUGAGGAUCACCCAUGUUCGCAUGGCAGAAGGACAGAAGGACGAUCACCAG”, the “apparent Kd” value is 54.6 nM under setting [3] and 27.7 nM under setting [4].

On to “UCGUUGUCAGGAUAUCGUGUAUACAACGUUAGUUCUAUGUGCGAGAAGGGACAUGAGGAUCACCCAUGUUACGU”, for which the “apparent Kd” value runs as follows: under setting [1], 69.2 nM; under setting [2], 213 nM.

With “AGUUAAUGCACAUGAGGAUCACCCAUGUCACUUUAUAGGAGACAGGAUAUGCAUGCCAUCAAUGUGCAGAAGGGUCACCACCGA”, the “apparent Kd” value by setting is: under setting [3], 85.6 nM; under setting [4], 147 nM.

Turning to “AACACAACAUGAAACAUGAGGAUCACCCAUGUUGUUUGUAAUCAGGAUAUGAUUUUAAUAAUGAAUUAGAAGGGAUAUGGAUUU”, the “apparent Kd” value was 28.9 nM under setting [3] and 36.9 nM under setting [4].

For “GGAUCGAUGUAGAAGGCUGUCCUAAAAUAGGACAGAGGAUAUACAUGAGGAUCACCCAUGUACUCCUUUAAAACGAUCCAAAUA”, the “apparent Kd” value is 5.44 nM under setting [1] and 7.59 nM under setting [2].

Regarding “AACUGACAUGAGGAUCACCCAUGUCAGGAUAUGACUUGAUAGAAAAAAAAAUAUCAUGUCAGAAGGGACAUGAA”, the “apparent Kd” value under setting [1] came to 16.4 nM and the “apparent Kd” value under setting [2] worked out at 13.5 nM.

Take “AGCUACGUUUCGUAGCAGCUAGGUGAGGAUAUUCAAAUUUUCACAUGAGGAUCACCCAUGUAUGUGAAGAAGGCGCCUAGAAAG”: the “apparent Kd” value under setting [3] was 9.58 nM and the “apparent Kd” value under setting [4] turned out to be 5.44 nM.

In the case of “UGAGCCUCGUGAGGAUAUACAUGAGGAUCACCCAUGUAAUAAAGUGAACGGAGGAAACUCCGAAUGUAGAAGGUACGAGGCUCA”, the “apparent Kd” value runs as follows: under setting [1], 10.1 nM; under setting [2], 44.2 nM.

Regarding “CCAUGGAAUGUAGGAUAUGACUGACAAAGUCAGUUAGAAGGACAUGAGGAUCACCCAUGUAGGAAACAACCACAUAAACCAUGG”, the “apparent Kd” value under setting [1] turned out to be 7.62 nM and the “apparent Kd” value under setting [2] came to 6.97 nM.

Take “GACGUACAUGAGGAUCACCCAUGUACAAACGUACAAGGAUAUGUGUGGAAACCGUACUAUACAGAAGGUGUUUGUC”: the “apparent Kd” value runs as follows: under setting [3], 14.3 nM; under setting [4], 14.1 nM.

As to “AGGUGACAUGAGGAUCACCCAUGUCAGGAUAUAUACACCGCCGGCGUGAAGCCAGCGGAUAGAAGGGACAAAAU”, the “apparent Kd” value was 15.4 nM under setting [1] and 16.9 nM under setting [2].

For “GUUAAGGUAGGAUAUACGAUAAUAUAGGGUAGAUAUAGAACACAUGAGGAUCACCCAUGUAGAAGGACCAAUUG”, the “apparent Kd” value under setting [1] is 29.5 nM and the “apparent Kd” value under setting [2] is 88.9 nM.

Turning to “GGGCAAUUAGGAUAUACAUGAGGAUCACCCAUGUGGAAGCCCGGACAGGUAAUCCACUGUAGAAGGGAUUGCCA”, the “apparent Kd” value runs as follows: under setting [1], 12 nM; under setting [2], 13.3 nM.

For the sequence “UGAUAACAUGUAGGAUAUCCAGCAUUGACCAUCGGAGAAGGACAUGAGGAUCACCCAUGUACCGAUACAAUGGGAUAAGGGAAU”, the “apparent Kd” value runs as follows: under setting [1], 16.1 nM; under setting [2], 18.6 nM.

Take “UUUGGGUCAGGAUAUUGUUAGUUUAGUUGUUUGUAUUAGUUCGAGAAGGGACAUGAGGAUCACCCAUGUGGUAA”: the “apparent Kd” value by setting is: under setting [1], 94.9 nM; under setting [2], 69.9 nM.

Regarding “CCGGUGGCGCUAGUGGUGACUGCACAGGAUAUAGCGCUCACAUGAGGAUCACCCAUGUAAGGACGCUAGAAGGGUGAAAGUAUA”, the “apparent Kd” value reads like this: under setting [3], 59.9 nM; under setting [4], 19.9 nM.

Turning to “UUUUUUCCUCAUGUACAUGAGGAACAUGAGGAUCACCCAUGUAGAAGGAUUUCCCUUAAAUUAAGAUAGGAUAUACAUAUUUUU”, the “apparent Kd” value under setting [1] worked out at 88.2 nM and the “apparent Kd” value under setting [2] was 61.6 nM.

Consider “AUCAGCUCGUCAGGAUAUACGUUACUGCGUCAGCAGUGUGGUAAGAUCACAUGAGGAUCACCCAUGUAGAAGGGACGAGCUGAU”, for which the “apparent Kd” value runs as follows: under setting [1], 61.8 nM; under setting [2], 653 nM.

Turning to “GUAUGGAGGGAGAAGGGCUAGGAGGUCCAGCUUAUGUGUGUUGCAACAUGAGGAUCACCCAUGUAGCAGGAUAUCCCUUGUACA”, the “apparent Kd” value runs as follows: under setting [1], 44.4 nM; under setting [2], 242 nM.

In the case of “GGAAGGUGAGGAUAUACAAUGACGGAAACGUCAGGUGAGAGACAUGAGGAUCACCCAUGUAGAAGGCACGGAGA”, the “apparent Kd” value is 73.7 nM under setting [1] and 730 nM under setting [2].

Consider “AUGCUGUCAGGAUAUCGUUAAUUUAGUUGUUUGUAUUAGUUCGAGAAGGGACAUGAGGAUCACCCAUGUUUGUA”, for which the “apparent Kd” value reads like this: under setting [1], 30.8 nM; under setting [2], 37.4 nM.

As for “GUGGACGUCGUAGGAUAUGUAGGAUAUUCCUACAUGAGGAUCACCCAUGUUGAAAUGGAAGAAGGACAGAAGGACGAUGUCCAG”, the “apparent Kd” value is 58.5 nM under setting [3] and 12.7 nM under setting [4].

“GUAGCAUACUGAGGAUAUUCAUACCGGAAACGGACAUGAGGAUCACCCAUGUGGCGAAAGCCUUUGGAGAAGGCAGAAUGCUAC”: the “apparent Kd” value runs as follows: under setting [3], 13.7 nM; under setting [4], 13.7 nM.

In the case of “GGUUGGCGAGGAUAUACAUGAGGAUCACCCAUGUGGUCCUGCGGUGGUCUCGCCCUUUGUAGAAGGCGCGGGUC”, the “apparent Kd” value is, setting by setting: under setting [1], 35.7 nM; under setting [2], 30.6 nM.

On to “UGGUUGUGUGUUAGGAUAUGGUUUGGUGUUUCGGGCUAGAAGGGACAUGAGGAUCACCCAUGUGGCUGGCGGGU”, for which the “apparent Kd” value worked out at 72.6 nM under setting [1] and 58.1 nM under setting [2].
